High-throughput results deposited in PubChem by Broad Institute.
The list is not random: actives were taken first. Their share in the collection is about 4%.
C2C12 statin = suppression of simvastatin myotoxicity; C2C12 myotubes + simvastatin, ATP luminescence, 48 h; scaled: DMSO 0, geranylgeraniol control 100; 330,000 compounds, 0.78% hits; rescue of ATP level, % at 7.49 µM;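 active means mean ATP rescue above about 67%, or every replicate alone reaching that limit, limit read from the data, passing the limit was not always enough; inconclusive means no clear call, values can overlap the other calls; inactive means mean under the limit and some replicate under it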;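 further: myotubes were challenged with 10 µM simvastatin during compound exposure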
SIRT5 block = sirtuin-5 (human) deacylase inhibition. Q9NXA8. Purified SirT5, succinyl-peptide AMC, trypsin-coupled fluorescence. inhibition, % at 15 µM. 330,000 compounds, 1.1% hits. AID 652115; in the data active means inhibition above about 15%; inconclusive means no clear call, values can overlap the other calls
FN deposit inh = fibronectin deposition inhibition | AH1F fibroblasts, Alexa488-fibronectin deposition fluorescence, overnight | 350,000 compounds, 0.086% hits | inhibition, % at 12.6 µM;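 active means mean inhibition across replicates of 30% or more, regardless of how many single replicates reach that level; inconclusive means mean under 30% yet at least half of replicates reach 30%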;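 further: positive control wells lacked labelled fibronectin entirely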
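Material: AH1F fibroblasts assembling fluorescent fibronectin matrix; amount: 10000 AH1F cells/well; medium: DMEM, 2% serum; reagent: Alexa488-fibronectin, 24 nM final in well; dosing: single compound dose, delivered by pin transfer; incubation: 1 h adhesion, overnight exposure; detection: fluorescence after three HBSS washes, excitation 485 nm, emission 525 nm; measure: fibronectin deposition inhibition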
FGF22 binding = FGF22 (human) thermal shift binding; recombinant FGF22 thermal shift, SYPRO orange fluorescence; percent of sucrose octasulfate shift, DMSO zero; activity (Tm shift, normalised), % at 9.99 µM; 340,000 compounds, 1.5% hits; AID 651658;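 active means mean Tm shift, scaled 0 neutral to 100 positive control, at about 1.3% or above, every replicate too, limit read from the data; inconclusive means no clear call, values can overlap the other calls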
E-sel inducer = E-selectin induction on HUVECs; HUVEC E-selectin immunofluorescence imaging; normalized: neutral wells 0, TNF-alpha wells 100; activation, % at 7.58 µM; P16581; 260,000 compounds, 0.37% hits;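 active means mean E-selectin-positive cell signal at least 10% of the positive control, reached in at least 60% of replicates, without over 20% cell loss; inconclusive means no rule given, readout overlaps actives, possibly toxicity-flagged; inactive means the rest, including those meeting only one limit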
Target sequence (P16581 whole entry, looked up): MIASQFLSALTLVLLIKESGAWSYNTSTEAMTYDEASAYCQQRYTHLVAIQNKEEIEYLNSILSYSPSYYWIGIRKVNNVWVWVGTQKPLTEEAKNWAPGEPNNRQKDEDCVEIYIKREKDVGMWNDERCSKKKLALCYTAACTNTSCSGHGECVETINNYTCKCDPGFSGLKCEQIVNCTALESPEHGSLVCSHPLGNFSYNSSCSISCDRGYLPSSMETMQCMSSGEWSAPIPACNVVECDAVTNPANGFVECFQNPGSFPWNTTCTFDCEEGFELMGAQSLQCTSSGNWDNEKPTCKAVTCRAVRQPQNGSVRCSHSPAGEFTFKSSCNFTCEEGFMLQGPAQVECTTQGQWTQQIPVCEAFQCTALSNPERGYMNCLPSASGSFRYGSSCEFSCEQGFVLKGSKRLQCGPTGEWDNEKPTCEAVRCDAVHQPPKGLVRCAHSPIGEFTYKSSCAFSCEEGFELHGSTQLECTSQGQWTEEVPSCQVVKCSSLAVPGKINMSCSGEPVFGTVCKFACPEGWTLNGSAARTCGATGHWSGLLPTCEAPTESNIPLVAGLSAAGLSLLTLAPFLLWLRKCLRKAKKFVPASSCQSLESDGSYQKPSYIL
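System: HUVEC / Compound: single concentration / Signal: immunofluorescence imaging / Read-out: percent E-selectin-positive cells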
Ecoli rRNA inh = inhibitors of bacterial rRNA selective over humanized ribosomes; E. coli WT GFP vs humanized-ribosome RFP mutants, fluorescence, 24 h; hits give low values; DMSO median 0, no signal -100; GFP signal change (wild-type ribosome), % (no concentration beside the values); 350,000 compounds, 1.6% hits; AID 720706;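 active means significant combined selectivity score with lowered wild-type GFP, culture density cut under 30%, mutant RFP and density less affected; inactive means any of these conditions unmet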
* marks the source's active call; other numbers are inactive results; ? = inconclusive; . = not tested or not shown.

SMILES	C2C12 statin	SIRT5 block	FN deposit inh	FGF22 binding	E-sel inducer	Ecoli rRNA inh
COc1ccc2c3c(n(C)c2c1)[C@H](CO)N(Cc1cccc(Cl)c1)CC31CCN(C(C)=O)CC1	.	3	.	0	0	-5
C[C@@H]1CN([C@@H](C)CO)C(=O)c2cc(NS(=O)(=O)c3ccc(F)cc3)ccc2O[C@@H](C)CCCCO[C@@H]1CN(C)CC1CCCCC1	6	1	.	0	0	4
Cc1ncc(CO)c(/C=N/NC(=O)c2ccc(O)cc2)c1O	.	.	0	.	.	.
CCOc1ccc(/C=C2/SC(=S)N(C(C(=O)O)c3ccccc3)C2=O)cc1OCC (centres undefined)	2	10	.	7.5*	.	-38
COc1ccc(/C=C/C(=O)Nc2ccccc2)cc1S(=O)(=O)N1CCOCC1	-24	-1	8	0	5	-18*
C=CCN1CCN(C(c2ccccc2)c2nnnn2CCC(C)C)CC1 (centres undefined)	71*	.	-4	.	.	.
O=C(CC1CC1)N1CC(=O)N2[C@H](CO)[C@H](c3ccc(C#Cc4ccccc4)cc3)[C@H]2C1	.	-1	.	.	1	6
CC(C)CC#Cc1ccc2c(c1)O[C@@H](CN(C)Cc1cccc(F)c1)[C@H](C)CN([C@H](C)CO)S2(=O)=O	.	16*	1	0	0	3
CCN1C(=O)[C@H]2[C@@H](c3ccc(C)cc3)N3C(=O)N(c4ccc(C)cc4)C(=O)[C@@]3(Cc3ccc(Cl)cc3)[C@H]2C1=O	16	1	6	0	0	-28*
CCOc1ccc(C(=O)Nc2ccc(N3CCCC3)cc2)cc1	-1	.	.	.	.	.
CCN(C(=O)COC(=O)/C=C/c1ccco1)C1CCCCC1	7	6	7	0	111*	-5
C[C@@H]1CN([C@@H](C)CO)C(=O)c2cc(NS(=O)(=O)c3ccc(F)cc3)ccc2O[C@@H]1CN(C)C(=O)Nc1ccc(F)cc1	-1	-2	.	0	0	-2
FC(F)(F)c1ccc(/C=N/n2c(COc3ccccc3)n[nH]c2=S)cc1	24	-3	5	0	0	8
CCOc1ccc(-c2nc(CSCC(=O)NCCCN3CCCC3=O)c(C)o2)cc1	2	2	-7	0	.	9
COc1ccc(CN2CCCCCC2)cc1	2	-1	3	0	2	7
C[C@@H]1CN([C@@H](C)CO)S(=O)(=O)c2ccc(Br)cc2O[C@H]1CN(C)C(=O)C1CC1	57	0	.	1	.	-2
Cc1ccc(/C=C(\CCC(=O)O)c2nc3ccccc3s2)cc1[N+](=O)[O-]	.	4	-8	0	.	-29*
O=C(C[C@H]1C[C@@H]2c3cc(NC(=O)C4CCOCC4)ccc3O[C@@H]2[C@@H](CO)O1)NCc1ccc(Oc2ccccc2)cc1	5	3	.	-1	0	-7
C[C@H]1CN([C@@H](C)CO)C(=O)c2cccc(NC(=O)c3ccc(-c4nccs4)cc3)c2O[C@@H]1CN(C)Cc1ccc(Cl)c(Cl)c1	.	3	13	0	304*	-1
Cc1ccc(NC(=O)c2sc(=S)n(-c3cc(C)ccc3F)c2N)cc1	7	-1	-7	43*	0	11
NS(=O)(=O)c1ccc(NC(=O)CCC(=O)N2CCOCC2)cc1	-5	-1	3	0	34*	3
COc1ccc(C2=Nn3c(nnc3-c3ccccc3OC)SC2)cc1OCC1CC1	-86	.	3	0	0	-27*
C[C@@H]1CCCCO[C@@H](CN(C)C(=O)NC2CCCCC2)[C@@H](C)CN([C@@H](C)CO)C(=O)c2cc(NC(=O)Nc3cccc4ccccc34)ccc2O1	-12	10	.	0	0	-1
COc1ccccc1C(O)c1ncc(-c2cccc3ccccc23)[nH]1 (centres undefined)	1	.	2	43*	0	-8
CO[C@@H](CN(C)C(=O)c1ccccc1F)[C@@H](C)CN([C@H](C)CO)S(=O)(=O)c1ccccc1	-2	-3	-2	0	0	-1
SMILES	C2C12 statin	SIRT5 block	FN deposit inh	FGF22 binding	E-sel inducer	Ecoli rRNA inh
C[C@H](CO)N1C[C@H](C)[C@@H](CN(C)Cc2ccc(Oc3ccccc3)cc2)Oc2ccc(NC(=O)C3CC3)cc2C1=O	24	18*	.	0	.	-57
CC(=O)c1cc(C(=O)Nc2ccc3ccccc3c2)c(C)o1	8	0	4	0	-6	-4
N#C/C(=N\Nc1ccc(F)cc1)C(=O)C1CC1	.	0	-12	0	0	-34*
CCOC(=O)c1sc(N2C(=O)C(O)=C(C(=O)c3ccco3)C2c2ccc(C)o2)nc1C (centres undefined)	33	.	0	1	0	-18
COc1cccc(C(=O)Nc2ccc3c(c2)OC[C@@H](C)N(C(=O)C2CCOCC2)C[C@@H](C)[C@H](OC)CN(C)C3=O)c1	3	.	-6	0	0	2
COCCn1c(N)c(C(=O)NCC2CCCO2)c2nc3ccccc3nc21 (centres undefined)	.	.	3	.	.	.
CCCCN(CCCC)c1nn[nH]n1	96*	-2	3	0	.	-2
CN1C(=O)c2cc(NC(=O)NCc3ccccc3)ccc2OC[C@@H]2O[C@H](CC(=O)NCC3CCCCC3)CC[C@H]21	29	2	-7	0	1	-5
Cc1ccccc1S(=O)(=O)NCC[C@@H]1CC[C@@H](NC(=O)Nc2cccc(F)c2)[C@@H](CO)O1	-9	-3	-11	0	0	-4
COCC#Cc1ccc([C@@H]2[C@@H](CO)N3C(=O)CN(C(=O)CN4CCOCC4)C[C@@H]23)cc1	.	-2	-8	.	0	3
CNC[C@@H]1OCCCC[C@@H](C)Oc2ccc(NC(=O)Nc3ccc(C(F)(F)F)cc3)cc2C(=O)N([C@H](C)CO)C[C@H]1C	11	-5	-1	0	0	-30
Cc1ccc(S(=O)(=O)Nc2cccc3c2O[C@@H](CN(C)C(=O)Nc2cccc4ccccc24)[C@H](C)CN([C@H](C)CO)C3=O)cc1	15	.	.	.	0	0
Cc1noc(C)c1NC(=O)N[C@H]1CC[C@H](CC(=O)N2CCCCC2)O[C@H]1CO	-4	-1	.	0	-1	1
COc1ccc(NC(=O)N[C@@H](CCSC)C(=O)O)cc1Cl	-8	.	.	.	.	.
CCCCCCCCN1C(=O)[C@H](CC(=O)NCC2CCCCC2)C[C@@]2(C(=O)OCC)CCCC=C12	.	0	.	0	0	10
C[C@@H]1CCCCO[C@H](CN(C)Cc2ccc(C(=O)O)cc2)[C@H](C)CN([C@H](C)CO)C(=O)c2cc(NS(=O)(=O)c3cccs3)ccc2O1	.	21*	.	0	0	0
CO[C@@H]1CN(C)C(=O)c2ccc(NC(C)=O)cc2OC[C@@H](C)N(Cc2ccncc2)C[C@H]1C	-5	.	-7	.	1	1
C[C@@H]1CN([C@@H](C)CO)C(=O)c2cc(NC(=O)Nc3ccc(C(F)(F)F)cc3)ccc2O[C@@H]1CN(C)Cc1ccc(C(=O)Nc2ccccc2N)cc1	72*	4	.	0	12	-7
CCCCN(C(=S)NC(=O)c1ccccc1)c1c(N)n(Cc2ccccc2)c(=O)[nH]c1=O	9	2	0	-1	40*	3
